Active and inactive are the calls of the source. The calls are words filed in the database; no cut-off is given here.
Experiments:
[1] = test system: Mycobacterium tuberculosis variant bovis; assay: Inhibition of oleic acid synthesis in Mycobacterium bovis BCG str. Pasteur 1173P2 overexpressing ethA gene; type: functional
How it was run: (§1)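 Mid-log cultures in Sauton medium exposed to graded drug concentrations (μg/ml) for 16 h at 37°C, then pulsed with 1 μCi/ml [2-14C]acetate for 8 h at 37°C. Cells PBS-washed, hydrolysed with 15% tetrabutylammonium hydroxide at 100°C overnight, methylated with CH3I in CH2Cl2; fatty and mycolic acid methyl esters resolved by TLC and autoradiographed.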

[2] = test system: Mycobacterium tuberculosis variant bovis; assay: Inhibition of mycolic acid synthesis in Mycobacterium bovis BCG str. Pasteur 1173P2 overexpressing ethA gene; type: functional; how it was run: as §1

## CC(C)CCSc1ccc(NC(=S)Nc2ccc(SCCC(C)C)cc2)cc1
[1]
  Activity: Active
[2]
  Activity: Active
